A selection: hits, their analogues and other compounds. The true share with any hit is near 2.6%.
Cl transport mod: KCC2 cotransporter modulators, thallium flux, primary screen, cell-based, HEK293 KCC2, FluoZin-2 fluorescence, MLSMR; Solute carrier family 12 member 5 (Homo sapiens), Q9H2X9; KCC2 cells, thallium flux FluoZin-2 fluorescence; B-score of Tl+ flux slope (higher = more flux/activation; lower = inhibition) at 10 µM; 2.2% of 190,000 active; AID 1456, 2008;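 active means thallium flux slope and its plate-corrected score both differing from the plate sample mean at a set confidence after two filtering rounds, in either direction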;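 further: slope of fluorescence scaled to starting intensity during 10 to 20 s after thallium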
Rad51 HR inh: human RAD51 strand exchange inhibitors, primary screen, biochemical, fluorescence; DNA repair protein RAD51 homolog 1 (Homo sapiens), Q06609; hRad51 DNA strand exchange, fluorescence dequenching; inhibition, % at 10 µM; 0.085% of 200,000 active;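 active means inhibition above 40% at the single screening dose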
Target sequence (Q06609 whole entry, looked up): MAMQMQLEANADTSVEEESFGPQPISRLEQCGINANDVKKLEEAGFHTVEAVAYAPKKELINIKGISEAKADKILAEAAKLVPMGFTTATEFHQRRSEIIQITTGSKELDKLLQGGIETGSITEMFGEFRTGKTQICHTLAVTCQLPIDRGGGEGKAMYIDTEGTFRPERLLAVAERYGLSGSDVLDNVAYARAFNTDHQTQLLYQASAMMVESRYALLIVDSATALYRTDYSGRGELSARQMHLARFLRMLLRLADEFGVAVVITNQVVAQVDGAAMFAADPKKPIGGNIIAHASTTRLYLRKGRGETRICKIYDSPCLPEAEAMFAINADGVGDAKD
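Test system: preformed human Rad51 ssDNA filaments. Compound dosing: single dose, 10 µM final compound. Incubation: filaments 15 min 37 °C, then compound 30 min. Technique: FRET fluorescence dequenching, excitation 485 nm, emission 520 nm. Read-out basis: percent inhibition from fluorescence, normalised to plate control and blank means. Benchmarks: plate controls and plate blanks.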
CHT allo act: CHT positive allosteric modulators, primary screen, cell-based, membrane potential dye, choline EC20 | 0.49% of 310,000 active | CHT-expressing cells; hits give high values; LV-AA mutant CHT in HEK293 cells | AID 488977, 2010 | B-score at 10 µM;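 active means initial fluorescence not abnormally high and integrated response B-score, plate-corrected, over 3 SD above library mean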
CHT inh: inhibitors of human choline transporter CHT | High affinity choline transporter 1 (Homo sapiens), Q9GZV3 | CHT-expressing cells, membrane potential dye, choline response; hits give low values | B-score at 10 µM | 0.86% of 310,000 active | AID 488975, 2010;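 active means B-score over 3 SD under the library average, and starting fluorescence ratio not unusually high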;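 further: choline stimulus applied at its EC90 after an EC20 pre-addition; B-score computed on integrated fluorescence ratio after choline addition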
CHT act confirm: CHT activators, confirmation, cell-based, membrane potential dye, duplicate; shares compounds with CHT allo act; CHT-expressing cells, membrane potential dye fluorescence (FDSS); % of choline EC20–EC90 response window; HEK293 expressing CHT LV-AA mutant; choline added at its EC20; activation, % at 10 µM; 91% of 2,500 active;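 active means primary screen active, with duplicate mean activation above negative control mean plus 3 SD, cut at about 11% in these data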
HEK293 MP dye: membrane potential response in parental HEK293 cells, counter-screen for CHT activator project, cell-based, membrane potential dye. 62% of 2,500 active. ratio readout change at 10 µM, hits read low. membrane potential dye fluorescence (FDSS); measured after EC20 choline addition. shares compounds with CHT allo act;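 active means duplicate-averaged ratio beyond 3 SD from buffer wells, up or down, though filed actives are nearly all decreases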
Large screens that a line does not name were inactive (follow-up assays come after a bar, where shown).

COC(=O)c1ccc(NC(=O)CCN2CCN(Cc3ccccc3)CC2)cc1	none
COc1ccc(Br)cc1CN(C)C(=O)c1ccccc1OCc1c(C)noc1C	none (no result: Cl transport mod, Rad51 HR inh) | CHT act confirm 38 | HEK293 MP dye inactive
CCOc1cc(C2NC(=O)c3ccccc3O2)ccc1OC(C)C (stereo unspecified)	none (no result: Cl transport mod, Rad51 HR inh)
CCN(CC)c1ccc(-c2nc3cnccc3n2C)cc1	CHT allo act 10 | CHT act confirm 33 | HEK293 MP dye -49
COc1ccc(C(=O)c2c(N)sc3c2CCN(C)C3)cc1	CHT allo act 8.3 (no result: Cl transport mod, Rad51 HR inh) | CHT act confirm 41 | HEK293 MP dye -53
Nn1c(-c2ccccc2)cc(-c2ccccc2)cc1=O	none (no result: Cl transport mod, Rad51 HR inh)
Cc1nnn(C23CC4CC(CC(C(=O)NN)(C4)C2)C3)n1	none (no result: Rad51 HR inh)
CCOC(=O)CN1C2=NCCN2c2ccccc21	none
Cc1ccccc1OCC(O)CN1CCN(CCN2C(=O)c3cccc4cccc(c34)C2=O)CC1 (stereo unspecified)	none
Cc1cc(C)nc(NC(N)=NC(C)c2ccccc2)n1 (stereo unspecified)	CHT allo act 6.3 | CHT act confirm 45 | HEK293 MP dye -34
CCN1CCN(c2nc3c(c(=O)[nH]c(=O)n3C)n2CCCc2ccccc2)CC1	none | CHT act confirm 33 | HEK293 MP dye -54
CCC(Sc1nc2cc(OC)c(OC)cc2c(=O)n1Cc1ccc(OC)cc1)C(=O)NCCOC (stereo unspecified)	CHT allo act 6.6 (no result: Rad51 HR inh) | CHT act confirm inactive | HEK293 MP dye inactive
COc1cccc(N2CCN(C(=O)c3ccc(CS(=O)c4ccc(Cl)cc4)o3)CC2)c1 (stereo unspecified)	none (no result: Cl transport mod, Rad51 HR inh) | CHT act confirm 21 | HEK293 MP dye inactive
Cc1sc2ncn3cnnc3c2c1C	none (no result: Cl transport mod) | CHT act confirm 45 | HEK293 MP dye -41
Cc1sc(NC(=O)c2ccccc2)c(C(=O)NCCN(C)C)c1C	none | CHT act confirm 37 | HEK293 MP dye -57
O=C(N/N=C/c1cc(Br)c(Br)o1)c1cccnc1	none
NC(=O)c1cc(S(=O)(=O)Nc2cccc(Cl)c2)cs1	none (no result: Cl transport mod, Rad51 HR inh)
CCOC(=O)C1(Cc2ccccc2)CCN(CC2CC=CCC2)CC1 (stereo unspecified)	none | CHT act confirm inactive | HEK293 MP dye inactive
COc1ccc(C(=O)C[n+]2ccc3ccccc3c2C)cc1	none | CHT act confirm 48 | HEK293 MP dye -32
Cc1nc(C(=O)NC(C)C)nn1-c1cc(Cl)cc(Cl)c1	none
CCN1CCN(c2cc(C)c3cc(NC(=O)c4ccncc4)ccc3n2)CC1	none | CHT act confirm 43 | HEK293 MP dye -26
COc1ccc(/C=C2\CCc3ccccc3C2=O)cc1O	none (no result: Cl transport mod, Rad51 HR inh)
CCCCCCCC[n+]1cccc2c3ccccc3ccc21	CHT allo act 6.8 | CHT act confirm 19 | HEK293 MP dye -26
CCOC(=O)C1(CCOc2ccccc2)CCN(Cc2ccc3nonc3c2)CC1	CHT allo act 6.4 | CHT act confirm inactive | HEK293 MP dye inactive
CC(C)CC(=O)Nc1ccccc1N1CCN(c2ccccc2)CC1	none
O=C(C1CCN(Cc2ccc(F)cc2)CC1)N(CCc1ccccc1)Cc1ccccc1	CHT allo act 6.8 | CHT act confirm 29 | HEK293 MP dye inactive
CC1(C)C(=O)Nc2ccccc2N1C(=O)COC(=O)Cc1c(F)cccc1Cl	none (no result: Cl transport mod, Rad51 HR inh)
CCN1CCN(C(=S)Nc2ccc3nc(N4CCN(C)CC4)cc(C)c3c2)CC1	CHT allo act 6.9 | CHT act confirm 41 | HEK293 MP dye -34
Cc1ccc(-c2c[n+](Cc3cccc(Cl)c3)c3n2CCC3)cc1	CHT allo act 8 (no result: Rad51 HR inh) | CHT act confirm 56 | HEK293 MP dye -40
O=C(/C=C/c1cccnc1)/C=C/c1cccnc1	none (no result: CHT allo act, CHT inh)
Cc1nc(NC(=O)c2ccco2)sc1C(=O)O	none (no result: Cl transport mod, Rad51 HR inh)
CCC[n+]1c(C)sc2c(OC)ccc(OC)c21	CHT allo act 12 | CHT act confirm 47 | HEK293 MP dye inactive
COc1ccc(NC(=O)COC(=O)c2c3c(nc4ccccc24)CCCC3)cc1	none
Cc1cc(C)nc(NC(N)=NCCc2c[nH]c3ccccc23)n1	CHT allo act 8.6 | CHT act confirm 60 | HEK293 MP dye -61
COc1ccc(NC2CCCN(C(=O)CN3C(=O)c4ccccc4C3=O)C2)cc1OC (stereo unspecified)	none (no result: Cl transport mod, Rad51 HR inh)

Source: PubChem BioAssay (several laboratories)
